83 compounds from PubChem BioAssay AID624466 (The Scripps Research Institute Molecular Screening Center, 2012) can be followed below.

The campaign covered roughly 360,000 compounds. About 5,400 (1.5%) were called active.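 The calls were made as follows: active = inhibition above a per-plate cutoff, the mean inhibition of test compounds on that plate plus 3 SD (cut at about 49% in these data); inactive = the rest.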 Many of the other results were omitted from the sample, so actives are more common in it than they were.

Sequence of Trace amine-associated receptor 1 (Homo sapiens) (Q96RJ0 whole entry, looked up): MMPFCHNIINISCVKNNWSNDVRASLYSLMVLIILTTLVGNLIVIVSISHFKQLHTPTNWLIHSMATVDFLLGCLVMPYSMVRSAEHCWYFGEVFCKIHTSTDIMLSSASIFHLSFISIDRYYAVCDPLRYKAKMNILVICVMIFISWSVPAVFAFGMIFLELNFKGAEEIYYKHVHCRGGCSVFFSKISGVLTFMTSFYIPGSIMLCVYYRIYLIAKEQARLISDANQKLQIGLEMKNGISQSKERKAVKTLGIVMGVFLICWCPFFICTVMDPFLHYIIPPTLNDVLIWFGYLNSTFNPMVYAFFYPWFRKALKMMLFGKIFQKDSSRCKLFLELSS

This test addresses Trace amine-associated receptor 1 (Homo sapiens) (UniProt Q96RJ0). The test can be described thus: human TAAR1 antagonists, primary screen, Fluo-8 calcium fluorescence, CHO RD-HGA16 cells (AID 624466).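 Also: 0% = DMSO plus EC80 beta-PEA response and 100% = DMSO alone without agonist.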 The following applies: CHO RD-HGA16 TAAR1, Fluo-8 calcium fluorescence, antagonist; at 3 µM; hits give high values. Put shortly:
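Assay system: CHO-derived RD-HGA16 cells stably expressing human TAAR1 plus Gα16. Timing: 140 s kinetic read after compound, 140 s after agonist. Technique: kinetic Fluo-8 calcium fluorescence measurement. Measure: % inhibition of agonist calcium response.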
One may read the inhibition as the drop in the measured response relative to a control, in per cent. On to `COc1ccc(N2CCN(C(=O)COC(=O)c3cccc(S(=O)(=O)Nc4ccccc4OC)c3)CC2)cc1`, for which the inhibition is 21.7% (inactive).

On to `CCCc1cc(C(=O)Nc2ccc(Cl)cn2)cs1`, for which the inhibition is -47.4% (inactive).

Regarding `CCCCCn1nnnc1C1c2ccccc2C(=O)N1Cc1ccco1` (stereo not drawn), the inhibition is -12.2% (inactive).

In the case of `CNC(=O)CSc1nnc(CCc2ccccc2)n1-c1ccccc1`, the inhibition was 10.8% (inactive).

On to `Cc1nc2c(C(=O)NCc3cccs3)cnn2c(C)c1Cc1ccc(F)cc1`, for which the inhibition was 9.05% (inactive).

With `O=CN1CCN(C(=O)c2ccc(Br)o2)CC1`, the inhibition is -11.1% (inactive).

As to `O=C(O)C1CCCN1S(=O)(=O)c1ccc(Br)cc1` (stereo not drawn), the inhibition is -6.42% (inactive).

For `COc1ccc(C(=O)NCC[N+](C)(C)C)cc1`, the inhibition was -19.6% (inactive).

Turning to `C[C@H](NC(=O)c1ccccc1)C(=O)OCC(=O)c1c[nH]c2ccccc12`, the inhibition is 52.1% (active).

Consider `O=C1NC[C@@H](CCCCN2CCN(CCc3ccc(O)cc3)C(=O)C2=O)N(CC2CCCCC2)C1=O`, for which the inhibition was 3.12% (inactive).

Regarding `O=C(COC(=O)c1ccccc1SCC(=O)N1CCCC1)Nc1ccccc1OC(F)F`, the inhibition was 56.5% (active).

For `CCC(C(=O)OCC(=O)Nc1c(Cl)cc(Cl)cc1Cl)c1ccccc1` (stereo not drawn), the inhibition is 15.1% (inactive).

Consider `Cc1ccc(C2=CSC3=NS(=O)(=O)CCN23)cc1C`, for which the inhibition was 10.5% (inactive).

In the case of `COCOCCn1cc(CN2CCS(=O)(=O)N(Cc3ccc(-c4ccc(OC)cc4)cc3)C(CC(C)C)C2=O)nn1` (stereo not drawn), the inhibition was 54.1% (active).

Consider `O=C(NCCN1CCOCC1)C1CCN(S(=O)(=O)c2ccccc2)CC1`, for which the inhibition is 1.73% (inactive).

Consider `O=C(Nc1ccc(N2CCN(C(=O)C3CC3)CC2)cc1)c1cccs1`, for which the inhibition was 16.4% (inactive).

As to `COc1ccc(Sc2ccc(NC(=O)c3cccc(Cl)c3)cc2C#N)cc1`, the inhibition was 48.8% (active).

With `Cc1ccc(-c2ccc(/C=N/NC(=O)CN3CCOCC3)o2)cc1[N+](=O)[O-]`, the inhibition is 3.41% (inactive).

On to `C=CCN1C(=O)N(Cc2ccccc2)c2ccccc2S1(=O)=O`, for which the inhibition was -0.33% (inactive).

`C[C@H](O)[C@@H]1C(=O)N2CCc3c([nH]c4ccccc34)[C@@H]2C[C@@H]1N(C)C(=O)Nc1ccc(F)cc1`: the inhibition was -21.1% (inactive).

`O=C(COC(=O)c1ncc(Cl)c(Cl)c1Cl)NC1CCS(=O)(=O)C1` (stereo not drawn): the inhibition was -31.4% (inactive).

Regarding `Cc1onc(-c2c(F)cccc2Cl)c1C(=O)Nc1cccc(S(=O)(=O)N2CCCCC2)c1`, the inhibition is 60.4% (active).

For `CC1(C)CC(=O)C2=C(C1)Nc1cc(C(=O)c3ccccc3)ccc1NC2c1ccccn1` (stereo not drawn), the inhibition was -12.4% (inactive).

As for `CCC1CCCCN1CCNS(=O)(=O)c1ccc2c(c1)CCN2C(C)=O` (stereo not drawn), the inhibition is -5.09% (inactive).

Turning to `COc1ccccc1C(=O)N1O[C@]23C=C[C@]14C[C@@H](O)CC[C@]4(C)C2CC[C@]1(C)[C@@H]([C@H](C)/C=C/[C@H](C)C(C)C)CC[C@H]13` (stereo partly drawn), the inhibition is 2.31% (inactive).

Take `Cc1ccccc1NC(=O)Cc1nc(COC(=O)CNC(=O)c2ccc(Cl)cc2Cl)cs1`: the inhibition is -26.5% (inactive).

Consider `NS(=O)(=O)c1ccc(CNC(=S)NC(=O)c2ccco2)cc1`, for which the inhibition is 6.18% (inactive).

`COC(=O)Nc1nc2ccc(C(=O)C3CC3)cc2[nH]1`: the inhibition was -3.23% (inactive).

As to `CCOc1ccc(-n2cnc3c(=O)[nH]c(N)nc32)cc1`, the inhibition was 0.45% (inactive).

Take `COc1ccc2c(c1)C(SCC(=O)NCc1ccccc1)CC(C)(C)O2` (stereo not drawn): the inhibition is 13% (inactive).

As to `O=C1Nc2ccccc2-n2nnnc2C1N1CCN(c2cccc(C(F)(F)F)n2)CC1` (stereo not drawn), the inhibition is 7.81% (inactive).

As to `COc1ccc(C(C(=O)NCc2ccccc2)n2c(=O)c(-c3ccccc3)nc3ccccc32)cc1` (stereo not drawn), the inhibition was -24.7% (inactive).

Turning to `Cc1ccc(-c2nnc(SCC(=O)N/N=C/c3cccs3)n2-c2ccc(C)cc2)cc1`, the inhibition is 7.24% (inactive).

As to `O=C(NN=Cc1ccccc1O)NN=Cc1ccccc1O`, the inhibition is 53.9% (active).

`COc1ccc(S(=O)(=O)N2CCCC(C(=O)Nc3ccc(NC(=O)c4ccccn4)cc3)C2)cc1` (stereo not drawn): the inhibition is 63% (active).

On to `COc1cc(NC(=O)COc2ccccc2Cl)ccc1NC(=O)C(C)C`, for which the inhibition is -12.5% (inactive).

Consider `CCC(=O)Oc1cccc(C(=O)Nc2ccc(-c3nnc(-c4ccco4)o3)cc2)c1`, for which the inhibition was 63.3% (active).

For the compound `CC1CN(S(=O)(=O)c2ccc(C(=O)Nc3sccc3C(N)=O)cc2)CC(C)O1` (stereo not drawn), the inhibition was 9.54% (inactive).

Turning to `O=C(O)C1C2C=CC(O2)C1C(=O)Nc1ccccn1` (stereo not drawn), the inhibition was 13.6% (inactive).

Turning to `Cc1ccc(S(=O)(=O)N[C@H]2CCC[C@@H]2O)cc1`, the inhibition was -6.11% (inactive).

Regarding `O=C(c1ccc(C(F)(F)F)cc1)N1CCC(=O)N([C@H](COCc2ccccc2)Cc2ccccc2)CC1`, the inhibition is 14.8% (inactive).

As to `C=CCN=C1NC(c2cccc(C(F)(F)F)c2)C(C(=O)OC)=C(C)N1C` (stereo not drawn), the inhibition is 5.15% (inactive).

For the compound `O=C(CCN1CCN(c2ccccc2)CC1)NNC(=S)Nc1ccccc1`, the inhibition was -13.7% (inactive).

Turning to `O=C(Nc1cc(Br)ccc1F)c1nc[nH]c1C(=O)NCc1ccccc1`, the inhibition is -18.3% (inactive).

For the compound `Cc1ccnc(NC(=O)C2CCN(S(=O)(=O)c3c(C)c(C)cc(C)c3C)CC2)c1`, the inhibition is 50% (active).

For `COC(=O)[C@]12CCCCC=C1N(Cc1ccco1)C(=O)[C@H](CC(=O)NCCCCc1ccccc1)C2`, the inhibition is 12.7% (inactive).

Consider `O=C(CN(c1ccc2c(c1)OCCO2)S(=O)(=O)c1ccccc1)Nc1ccc2c(c1)OCO2`, for which the inhibition was 54% (active).

Consider `CCCCc1nc(NCc2ccccc2)c(C#N)c2c1CCCC2`, for which the inhibition is -12.6% (inactive).

As for `Cc1c(NC(=O)c2cc(-c3ccc(Cl)s3)nc3ccccc23)c(=O)n(-c2ccccc2)n1C`, the inhibition was 23.5% (inactive).

Turning to `CN(C)S(=O)(=O)c1cccc(NC(=O)COC(=O)c2cc(=O)[nH]c(=O)[nH]2)c1`, the inhibition was -12.5% (inactive).

For the compound `O=C1NC[C@H](CCCCN2C[C@H](Cc3ccccc3)N(Cc3ccccc3)C(=O)C2=O)N(CCc2ccc(O)cc2)C1=O`, the inhibition is -9.2% (inactive).

For `O=C(c1ccco1)N1CCN(C(=O)C2CCCN(S(=O)(=O)c3cccc4nsnc34)C2)CC1` (stereo not drawn), the inhibition is 8.68% (inactive).

With `COc1ccc(Br)cc1S(=O)(=O)N1CCN=C1C`, the inhibition is -4.85% (inactive).

On to `CCOc1cc(NC(=S)NCc2ccco2)c(OCC)cc1NC(=O)c1ccco1`, for which the inhibition is 9.19% (inactive).

With `COCOCCn1cc(CN2CCS(=O)(=O)N(Cc3ccc(-c4ccccc4)cc3)C(CC(C)C)C2=O)nn1` (stereo not drawn), the inhibition is 54.1% (active).

For the compound `Cc1ccc2nc(COc3ccc(N(C)S(=O)(=O)c4ccccc4)cc3)cc(=O)n2c1`, the inhibition is 36% (inactive).

Regarding `CC(C)Oc1cc(F)ccc1-c1cc(C(=O)Nc2cccc(Cl)c2)[nH]n1`, the inhibition was 42.5% (inactive).

`CCC(c1nnnn1Cc1ccco1)N(CCc1ccccc1)Cc1cc2ccc(OC)cc2[nH]c1=O` (stereo not drawn): the inhibition was 85.2% (active).

For `COC(=O)N1Cc2ccnnc2CC1c1ccccc1Br` (stereo not drawn), the inhibition is -6.91% (inactive).

Regarding `CC(C)C(=O)Nc1ccc2c3c(cccc13)CC2`, the inhibition was -5.92% (inactive).

As for `O=C(COc1ccc(Cl)cc1)Nc1ccccc1CO`, the inhibition was 4.17% (inactive).

With `CC(C)(C)C1CCC(=O)N2CCC[C@]2(c2ccccc2)C1` (stereo partly drawn), the inhibition was -2.31% (inactive).

Take `C/C(=N/NC(=O)CCc1ccccc1)c1ccco1`: the inhibition was -8.62% (inactive).

With `CC(C)c1cc(Cn2c3ccccc3c(=O)n2C(C)Cn2cc(C3CC3)nn2)on1` (stereo not drawn), the inhibition is -16% (inactive).

For `COc1ccc(/C=C/C(=O)Nc2ccc(C34CC5CC(CC(O)(C5)C3)C4)cc2)cc1OC`, the inhibition is 71.5% (active).

For `O=S(=O)(NCC1CCCO1)c1cnc(Cl)c(Cl)c1` (stereo not drawn), the inhibition was 12.4% (inactive).

As to `O=C(COC(=O)Cc1c[nH]c2ccccc12)NCCc1ccccc1`, the inhibition was -12.2% (inactive).

With `COc1ccc(NC(=O)COC(=O)Cn2c(C)nc3ccccc32)cc1OC`, the inhibition was 13.9% (inactive).

`CCc1ccc2c(c1)NC(=O)C2(C)Cc1ccc(OC(F)(F)F)cc1` (stereo not drawn): the inhibition is 55.2% (active).

As for `O=C(c1ccc(Cl)cc1)n1cnc2ccccc21`, the inhibition was -8.66% (inactive).

Turning to `CCS(=O)(=O)c1ccc(-c2cccc(NC(=O)c3ccc(Br)o3)c2)nn1`, the inhibition was 13.4% (inactive).

Take `CCn1cc(CCC(=O)NCc2ccc(F)cc2)c2ccccc21`: the inhibition is 8.18% (inactive).

On to `S=C(NN=C1CCN(Cc2ccccc2)CC1)NC1CCCCC1`, for which the inhibition is -2.21% (inactive).

For the compound `O=C(O)c1ccc(NC(=O)c2ccc(COc3ccc(Cl)cc3)o2)cc1`, the inhibition is 34.7% (inactive).

As for `Cc1ccc(NC(=O)N2c3ccccc3SC2c2ccco2)c(C)c1` (stereo not drawn), the inhibition was -10.8% (inactive).

For the compound `O=C(NNc1c2ccccc2nc2ccccc12)c1cc2ccccc2cc1O`, the inhibition is 65.3% (active).

Take `CCc1c(-c2ccc(F)cc2)ncn1Cc1cccc(-c2ccccc2)c1`: the inhibition is 34.5% (inactive).

As for `Cc1ccc(Cn2c(C)c(C(=O)NCc3ccccc3C(F)(F)F)sc2=O)cc1`, the inhibition is 24% (inactive).

Turning to `CCOC(=O)[C@]12CCCC=C1N(CCC1=CCCCC1)C(=O)[C@H](CC(=O)NCCCCc1ccccc1)C2`, the inhibition was -5.96% (inactive).

With `Cc1ccc(-c2nn(-c3ccccc3)cc2C(=O)NCCCN2CCCC2=O)cc1`, the inhibition is -7.1% (inactive).

`COc1ccc(N(CC(=O)N/N=C/c2cccs2)S(=O)(=O)c2ccc(OC)c(OC)c2)cc1`: the inhibition is 69.2% (active).

As to `CCOC(=O)C1CCN(C(=O)C2(NC(=O)Nc3cccc(F)c3)CCCCC2)CC1`, the inhibition was -26.8% (inactive).

With `Cn1c(-c2ccc(F)cc2)cnc1SCC(=O)NCc1ccco1`, the inhibition was -3.37% (inactive).
